Tests used:
DU-145 = test: Growth inhibition of human DU145 cells after 72 hrs by CellTiter-Glo or CCK-8 assay; assay type: functional; details: DU-145, 72 h
[1] = Cmax in Sprague-Dawley rat at 10 mg/kg, po up to 24 hrs; assay type: ADME, organism-based; set-up: dose 10 mg/kg, route oral; details: in vivo
In short: (§1)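 Sprague Dawley rats given a single i.v. dose of 1 mg/kg or an oral dose of 10 mg/kg. Plasma AUC(0-t), AUC(0-∞), MRT(0-t), T1/2, Tmax and Cmax were derived and reported as mean±SD.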

[2] = Half-life in Sprague-Dawley rat at 10 mg/kg, po; assay type: ADME, organism-based; details: in vivo; in short: as §1
[3] = target: Mitogen-activated protein kinase 14 (Homo sapiens, UniProt Q16539); test: Binding affinity to full length human p38alpha (1 to 360 amino acid residues) expressed in bacterial expression system assessed as percent control number at 1 uM by KINOMEscan assay
Mitogen-activated protein kinase 14, sequence (Q16539 whole entry, the tested form may be a part): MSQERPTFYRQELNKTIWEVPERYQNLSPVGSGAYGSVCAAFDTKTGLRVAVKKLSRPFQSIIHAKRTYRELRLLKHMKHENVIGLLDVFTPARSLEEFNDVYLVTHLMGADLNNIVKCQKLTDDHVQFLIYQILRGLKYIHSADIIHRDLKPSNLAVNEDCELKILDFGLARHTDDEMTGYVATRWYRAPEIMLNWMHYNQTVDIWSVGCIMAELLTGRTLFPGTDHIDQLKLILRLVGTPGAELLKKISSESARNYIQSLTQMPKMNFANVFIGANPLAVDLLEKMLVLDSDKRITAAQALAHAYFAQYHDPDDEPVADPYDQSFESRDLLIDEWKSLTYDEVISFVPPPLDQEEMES
In short: (§2)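 KINOMEscan competition binding panel of 468 kinases, with the compound tested at 1 µM. Binding is expressed as percent of control relative to DMSO.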

[4] = AUC (0 to t) in Sprague-Dawley rat at 10 mg/kg, po up to 24 hrs; assay type: ADME, organism-based; set-up: time < 24 hr, dose 10 mg/kg, route oral; details: in vivo; in short: as §1
[5] = Growth inhibition of CHO cells after 72 hrs by CellTiter-Glo or CCK-8 assay; assay type: cell-based, Cricetulus griseus; details: chinese hamster
T-24 = test: Growth inhibition of human T24 cells after 72 hrs by CellTiter-Glo or CCK-8 assay; assay type: functional; details: T-24, 72 h
[6] = Tmax in Sprague-Dawley rat at 10 mg/kg, po; assay type: ADME, organism-based; details: in vivo; in short: as §1
[7] = Tmax in Sprague-Dawley rat at 1 mg/kg, iv; assay type: ADME, organism-based; details: in vivo; in short: as §1
[8] = target: Receptor-type tyrosine-protein kinase FLT3 (Homo sapiens) (UniProt P36888); test: Inhibition of recombinant TEL-fused FLT3 (unknown origin) expressed in mouse BAF3 cells assessed as growth inhibition after 72 hrs by CellTiter-Glo or CCK-8 assay; assay type: cell-based
Receptor-type tyrosine-protein kinase FLT3 (Homo sapiens), sequence (P36888 whole entry, the tested form may be a part): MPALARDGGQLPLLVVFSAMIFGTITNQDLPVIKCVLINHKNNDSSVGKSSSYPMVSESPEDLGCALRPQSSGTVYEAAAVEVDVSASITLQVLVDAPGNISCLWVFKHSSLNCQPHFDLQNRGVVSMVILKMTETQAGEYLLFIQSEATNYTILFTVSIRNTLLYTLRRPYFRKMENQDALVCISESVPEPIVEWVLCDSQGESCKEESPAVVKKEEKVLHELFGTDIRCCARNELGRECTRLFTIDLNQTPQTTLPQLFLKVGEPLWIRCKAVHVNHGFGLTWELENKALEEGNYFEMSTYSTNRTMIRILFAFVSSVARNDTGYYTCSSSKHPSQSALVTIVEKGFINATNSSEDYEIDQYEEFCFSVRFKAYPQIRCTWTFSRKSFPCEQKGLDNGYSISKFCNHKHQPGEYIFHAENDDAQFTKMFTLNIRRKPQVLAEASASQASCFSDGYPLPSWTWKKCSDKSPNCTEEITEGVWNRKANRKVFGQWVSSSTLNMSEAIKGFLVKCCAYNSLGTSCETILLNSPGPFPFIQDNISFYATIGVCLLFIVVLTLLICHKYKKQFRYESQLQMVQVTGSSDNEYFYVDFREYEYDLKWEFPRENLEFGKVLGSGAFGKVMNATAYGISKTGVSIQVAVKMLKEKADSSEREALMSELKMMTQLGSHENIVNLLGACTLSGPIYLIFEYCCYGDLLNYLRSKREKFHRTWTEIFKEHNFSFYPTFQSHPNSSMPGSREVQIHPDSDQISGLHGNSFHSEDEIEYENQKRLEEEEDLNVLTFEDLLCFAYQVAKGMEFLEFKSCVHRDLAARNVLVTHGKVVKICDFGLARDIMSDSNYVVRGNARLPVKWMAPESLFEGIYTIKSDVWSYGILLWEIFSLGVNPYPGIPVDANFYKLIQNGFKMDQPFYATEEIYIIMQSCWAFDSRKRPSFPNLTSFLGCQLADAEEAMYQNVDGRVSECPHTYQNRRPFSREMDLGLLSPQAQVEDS
In short: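 Isogenic murine BaF3 cells transformed with TEL-fused kinases, whose proliferation depends on the fused kinase, were used. Parental BaF3 cells served as the general selectivity counter-screen. The anti-proliferative read-out was reported as GI50.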

PC-3 = test: Growth inhibition of human PC3 cells after 72 hrs by CellTiter-Glo or CCK-8 assay; assay type: functional; details: PC-3, 72 h
5637 = test: Growth inhibition of human 5637 cells after 72 hrs by CellTiter-Glo or CCK-8 assay; assay type: functional; details: Homo sapiens, 5637, 72 h
769-P = test: Growth inhibition of human 769-P cells after 72 hrs by CellTiter-Glo or CCK-8 assay; assay type: functional
[9] = Growth inhibition of CHL cells after 72 hrs by CellTiter-Glo or CCK-8 assay; assay type: cell-based, Cricetulus griseus; details: chinese hamster
[10] = target: T1, Epithelial discoidin domain-containing receptor 1 (Homo sapiens, UniProt Q08345); test: Inhibition of human GST-tagged DDR1 catalytic domain expressed in baculovirus expression system by LanthaScreen assay
T1 sequence (Q08345 whole entry, the tested form may be a part): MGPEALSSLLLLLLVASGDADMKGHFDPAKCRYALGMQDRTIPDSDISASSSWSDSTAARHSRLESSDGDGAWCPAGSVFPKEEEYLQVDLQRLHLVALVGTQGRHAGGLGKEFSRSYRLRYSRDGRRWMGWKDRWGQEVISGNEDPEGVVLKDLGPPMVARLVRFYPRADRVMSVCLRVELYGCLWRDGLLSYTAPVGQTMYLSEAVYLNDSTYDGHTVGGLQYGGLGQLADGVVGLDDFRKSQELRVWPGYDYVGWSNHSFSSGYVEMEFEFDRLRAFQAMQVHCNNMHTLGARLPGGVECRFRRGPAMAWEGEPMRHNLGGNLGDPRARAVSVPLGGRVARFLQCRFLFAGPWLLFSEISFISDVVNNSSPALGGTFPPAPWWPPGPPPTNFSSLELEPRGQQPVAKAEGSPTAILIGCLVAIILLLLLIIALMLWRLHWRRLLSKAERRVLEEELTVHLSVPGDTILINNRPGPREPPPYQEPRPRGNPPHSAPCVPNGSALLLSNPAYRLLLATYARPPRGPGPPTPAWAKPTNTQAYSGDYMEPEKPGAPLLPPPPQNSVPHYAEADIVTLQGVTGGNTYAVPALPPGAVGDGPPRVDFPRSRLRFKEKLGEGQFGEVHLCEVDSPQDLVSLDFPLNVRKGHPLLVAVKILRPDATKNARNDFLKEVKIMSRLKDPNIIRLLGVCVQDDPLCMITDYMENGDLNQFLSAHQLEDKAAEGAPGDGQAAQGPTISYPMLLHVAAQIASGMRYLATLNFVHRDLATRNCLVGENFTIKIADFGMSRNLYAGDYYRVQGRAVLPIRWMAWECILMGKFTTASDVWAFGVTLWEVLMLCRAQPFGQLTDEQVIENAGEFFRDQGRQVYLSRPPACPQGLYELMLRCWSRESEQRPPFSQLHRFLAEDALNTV

[11] = target: T1, Epithelial discoidin domain-containing receptor 1; test: Binding affinity to human DDR1 (565 to 876 amino acid residues) expressed in bacterial expression system assessed as percent control number at 1 uM by KINOMEscan assay; in short: as §2

C=CC(=O)Nc1cc(Nc2ncc(C(=O)Nc3cc(NC(=O)c4cc(OC)c(OC)c(OC)c4)ccc3C)c(NC)n2)ccc1C gave a GI50 (DU-145) of 7.89 µM, a Cmax [1] of 5.58 ng/mL and a half-life [2] of 367 min. For the same compound, the Activity [3] was 0%, the AUC(0-t) at 24 h [4] was 0.0134 µg·h/mL and the GI50 at 72 h [5] was greater than 10 µM. It also gave a GI50 (T-24) of 8.98 µM, a Tmax [6] of 11.4 min and a Tmax [7] of 1.02 min. The GI50 [8] was greater than 10 µM, the GI50 (PC-3) was 3.45 µM and the GI50 5637 was greater than 10 µM. The GI50 (769-P) was greater than 10 µM, the GI50 at 72 h [9] was greater than 10 µM and the IC50 [10] was 0.265 µM. For the same compound, the Activity [11] was 0.05%.
